Measurements published in ChEMBL document CHEMBL4610103, “Oleanane Triterpenoids from the Leaves of Gymnema inodorum and Their Insulin Mimetic Activities” (J Nat Prod, 2020).
Active and inactive are the calls of the source.

Tests used:
Type in all cases: functional, cell-based
3T3-L1 [1] = test: Induction of glucose uptake in mouse 3T3L1 cells assessed as increase in 2-NBDG uptake at 20 uM after 1 hr by fluorescence method
In short: (§1)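 Differentiated 3T3-L1 adipocytes switched to glucose-free medium containing 100 nM insulin, test compounds (20 μM single dose, or 5, 10 and 20 μM) and 50 μM 2-NBDG. Cells washed twice with PBS and lysed in 1% Triton X-100/0.1 M K3PO4 in PBS. Fluorescence read at ex 450/em 535 nm. Means ± SD of three independent experiments, each in triplicate. DMSO vehicle control; insulin positive control.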

3T3-L1 [2] = test: Induction of glucose uptake in mouse 3T3L1 cells assessed as increase in 2-NBDG uptake after 1 hr by fluorescence method; in short: as §1
3T3-L1 [3] = test: Induction of glucose uptake in mouse 3T3L1 cells assessed as increase in 2-NBDG uptake at 20 uM after 1 hr by fluorescence microscopy
In short: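 Differentiated 3T3-L1 adipocytes treated with 20 μM compound in the presence of 2-NBDG. Green fluorescence inside cells was imaged by fluorescence microscopy to follow 2-NBDG transport. Signals expressed as means ± SD (n = 3). DMSO negative control; insulin positive control.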

Measured: Activity

CNc1ccccc1C(=O)O[C@H]1CC(C)(C)C[C@H]2C3=CC[C@@H]4[C@@]5(C)CC[C@H](O[C@@H]6O[C@H](C(=O)O)[C@@H](O)[C@H](O)[C@H]6O)[C@@](C)(CO)[C@@H]5CC[C@@]4(C)[C@]3(C)C[C@H](O)[C@@]12CO
active: 3T3-L1 [1] | 3T3-L1 [2] Dose-dependent effect | 3T3-L1 [3]

CC1(C)C[C@H](OC(=O)c2ccccc2)[C@]2(CO)[C@@H](O)C[C@]3(C)C(=CC[C@@H]4[C@@]5(C)CC[C@H](O[C@@H]6O[C@H](C(=O)O)[C@@H](O)[C@H](O)[C@H]6O)[C@@](C)(CO)[C@@H]5CC[C@]43C)[C@@H]2C1
active: 3T3-L1 [1] | 3T3-L1 [2] Dose-dependent effect | 3T3-L1 [3]

CC1(C)CC[C@]2(C)[C@@H](O)C[C@]3(C)C(=CC[C@@H]4[C@@]5(C)CC[C@H](O[C@@H]6O[C@H](C(=O)O)[C@@H](O)[C@H](O)[C@H]6O[C@@H]6O[C@H](CO)[C@@H](O)[C@H](O)[C@H]6O)C(C)(C)[C@@H]5CC[C@]43C)[C@@H]2C1
active: 3T3-L1 [1] | 3T3-L1 [2] Dose-dependent effect | 3T3-L1 [3]
